ChEMBL document CHEMBL1128511, “4-Aza-3-oxo-5 alpha-androst-1-ene-17 beta-N-aryl-carboxamides as dual inhibitors of human type 1 and type 2 steroid 5 alpha-reductases. Dramatic effect of N-aryl substituents on type 1 and type 2 5 alpha-reductase inhibitory potency” (J Med Chem, 1995)

How the values were obtained:
[1] = biological target: T1, 3-oxo-5-alpha-steroid 4-dehydrogenase 2 (Homo sapiens, UniProt P31213); test: Inhibition of recombinant human Steroid 5-alpha-reductase type 2
T1 sequence (P31213 whole entry): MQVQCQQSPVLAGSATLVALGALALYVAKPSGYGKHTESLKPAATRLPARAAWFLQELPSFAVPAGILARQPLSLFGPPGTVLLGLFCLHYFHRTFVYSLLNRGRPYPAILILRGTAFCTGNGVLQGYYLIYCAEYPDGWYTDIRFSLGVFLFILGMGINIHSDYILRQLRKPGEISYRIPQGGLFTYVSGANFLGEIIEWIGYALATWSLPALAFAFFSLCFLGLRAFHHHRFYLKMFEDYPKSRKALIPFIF
Procedure, shortened: (§1)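 Baculovirus-expressed recombinant human type 1 or type 2 5α-reductase; cofactor and inhibitor preincubated with the enzyme before testosterone is added. Fixed-time assay following conversion of testosterone to DHT with and without inhibitor. The IC50 is the nM concentration giving 50% inhibition of DHT formation.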

[2] = biological target: T2, 3-oxo-5-alpha-steroid 4-dehydrogenase 1 (Homo sapiens, UniProt P18405); test: Inhibition of recombinant human Steroid 5-alpha-reductase type I; procedure, shortened: as §1
T2 sequence (P18405 whole entry): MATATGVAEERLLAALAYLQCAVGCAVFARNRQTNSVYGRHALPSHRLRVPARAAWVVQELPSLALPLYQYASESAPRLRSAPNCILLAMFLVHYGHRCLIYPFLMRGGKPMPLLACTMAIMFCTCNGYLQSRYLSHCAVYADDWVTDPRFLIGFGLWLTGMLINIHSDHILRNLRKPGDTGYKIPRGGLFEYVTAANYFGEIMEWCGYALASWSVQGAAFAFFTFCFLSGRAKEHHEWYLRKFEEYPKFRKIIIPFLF

[3] = Kinetic Parameter k3/k1 for Inhibition of Type-2 5-alpha-reductase
Procedure, shortened: (§2)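 Baculovirus-expressed recombinant human type 1 or type 2 5α-reductase; conversion of testosterone to DHT followed over time with and without inhibitor under standard conditions. Second-order rate constants obtained by fitting progress data to the integrated first-order rate equation for time-dependent inhibition.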

[4] = Kinetic Parameter Ki for Inhibition of Type 1 5-alpha-reductase
[5] = Kinetic Parameter Ki for Inhibition of Type-2 5-alpha-reductase
[6] = Kinetic Parameter k3/k1 for Inhibition of Type 1 5-alpha-reductase; procedure, shortened: as §2

Row | SMILES | IC50 [1] | IC50 [2] | k3/k1 [3] | Ki [4] | Ki [5] | k3/ki [3] | k3/ki [6]
1 | Cc1ccccc1NC(=O)C1CCC2C3CCC4NC(=O)C=C[C@]4(C)C3CC[C@]12C (stereo not given in full) | < 0.1 nM | 30.3 nM |  |  |  |  | 
2 | C[C@]12C=CC(=O)NC1CCC1C2CC[C@]2(C)C(C(=O)Nc3cccc4ccccc34)CCC12 (stereo not given in full) | 0.2 nM | 8.1 nM | 2100000 M⁻¹ s⁻¹ | 70 nM | 0.5 nM |  | 
3 | Cc1cccc(NC(=O)C2CCC3C4CCC5NC(=O)C=C[C@]5(C)C4CC[C@]23C)c1 (stereo not given in full) | 0.3 nM | 24.6 nM |  |  |  |  | 
4 | C[C@]12C=CC(=O)NC1CCC1C2CC[C@]2(C)C(C(=O)Nc3cc(C(F)(F)F)ccc3C(F)(F)F)CCC12 (stereo not given in full) | < 0.1 nM | 5.8 nM |  | 2.4 nM | 0.5 nM | 7000000 M⁻¹ s⁻¹ | 270000 M⁻¹ s⁻¹
5 | C[C@]12C=CC(=O)NC1CCC1C2CC[C@]2(C)C(C(=O)Nc3ccccc3N)CCC12 (stereo not given in full) | < 1 nM | 130 nM |  |  |  |  | 
6 | COc1cccc(NC(=O)C2CCC3C4CCC5NC(=O)C=C[C@]5(C)C4CC[C@]23C)c1 (stereo not given in full) | < 1 nM | 19 nM |  |  |  |  | 
7 | C[C@]12C=CC(=O)NC1CCC1C2CC[C@]2(C)C(C(=O)Nc3ccc(-c4ccccc4)cc3)CCC12 (stereo not given in full) | 2.2 nM | 34.9 nM |  |  |  |  | 
8 | C[C@]12C=CC(=O)NC1CCC1C2CC[C@]2(C)C(C(=O)Nc3ccc(Cl)cc3)CCC12 (stereo not given in full) | 0.2 nM | 6.8 nM |  |  |  |  | 
9 | C[C@]12C=CC(=O)NC1CCC1C2CC[C@]2(C)C(C(=O)Nc3ccccc3O)CCC12 (stereo not given in full) | < 1 nM | 12.9 nM |  |  |  |  | 
10 | C[C@]12C=CC(=O)NC1CCC1C2CC[C@]2(C)C(C(=O)Nc3cccc(O)c3)CCC12 (stereo not given in full) | < 1 nM | 52 nM |  |  |  |  | 
11 | C[C@]12C=CC(=O)NC1CCC1C2CC[C@]2(C)C(C(=O)Nc3ccccc3-c3ccccc3)CCC12 (stereo not given in full) | < 0.1 nM | 38.3 nM |  |  |  |  | 
12 | CN(C(=O)C1CCC2C3CCC4NC(=O)C=C[C@]4(C)C3CC[C@]12C)c1ccccc1 (stereo not given in full) | 24.6 nM | 350 nM |  |  |  |  | 
13 | C[C@]12C=CC(=O)NC1CCC1C2CC[C@]2(C)C(C(=O)Nc3ccccc3F)CCC12 (stereo not given in full) | < 0.1 nM | 7.9 nM |  |  |  |  | 
14 | CCN(C(=O)C1CCC2C3CCC4NC(=O)C=C[C@]4(C)C3CC[C@]12C)c1ccccc1 (stereo not given in full) | 7.9 nM | 614 nM |  |  |  |  | 
15 | C[C@]12C=CC(=O)NC1CCC1C2CC[C@]2(C)C(C(=O)Nc3ccc(C(F)(F)F)cc3)CCC12 (stereo not given in full) | 0.4 nM | 20.9 nM |  |  |  |  | 
16 | C[C@]12C=CC(=O)NC1CCC1C2CC[C@]2(C)C(C(=O)N3CCCCc4ccccc43)CCC12 (stereo not given in full) | 10.2 nM | 595 nM |  |  |  |  | 
17 | C[C@]12C=CC(=O)NC1CCC1C2CC[C@]2(C)C(C(=O)Nc3cccc(C(F)(F)F)c3)CCC12 (stereo not given in full) | 0.1 nM | 12.5 nM |  |  |  |  | 

More lines, now with the values ahead:

Row | IC50 [1] | IC50 [2] | k3/k1 [3] | Ki [4] | Ki [5] | k3/ki [3] | k3/ki [6] | SMILES
18 | 0.2 nM | 17.2 nM |  |  |  |  |  | C[C@]12C=CC(=O)NC1CCC1C2CC[C@]2(C)C(C(=O)Nc3ccc4ccccc4c3)CCC12 (stereo not given in full)
19 | < 0.1 nM | 14.5 nM |  |  |  |  |  | C[C@]12C=CC(=O)NC1CCC1C2CC[C@]2(C)C(C(=O)Nc3ccccc3Cl)CCC12 (stereo not given in full)
20 | < 1 nM | 14 nM |  |  |  |  |  | Cc1cccc(C)c1NC(=O)C1CCC2C3CCC4NC(=O)C=C[C@]4(C)C3CC[C@]12C (stereo not given in full)
21 | < 1 nM | 11 nM |  |  |  |  |  | COc1ccccc1NC(=O)C1CCC2C3CCC4NC(=O)C=C[C@]4(C)C3CC[C@]12C (stereo not given in full)
22 | 0.1 nM | 18.2 nM |  |  |  |  |  | C[C@]12C=CC(=O)NC1CCC1C2CC[C@]2(C)C(C(=O)Nc3cccc(Cl)c3)CCC12 (stereo not given in full)
23 | < 1 nM | 94 nM |  |  |  |  |  | C[C@]12C=CC(=O)NC1CCC1C2CC[C@]2(C)C(C(=O)Nc3cccc(N)c3)CCC12 (stereo not given in full)
24 | 1.6 nM | 19 nM |  |  |  |  |  | C[C@]12C=CC(=O)NC1CCC1C2CC[C@]2(C)C(C(=O)Nc3ccc(C(=O)c4ccccc4)cc3)CCC12 (stereo not given in full)
25 | < 0.1 nM | 5.6 nM |  | 12 nM | 1.3 nM | 9700000 M⁻¹ s⁻¹ | 35000 M⁻¹ s⁻¹ | C[C@]12C=CC(=O)NC1CCC1C2CC[C@]2(C)C(C(=O)Nc3ccccc3C(F)(F)F)CCC12 (stereo not given in full)
26 | 0.2 nM | 20.5 nM |  |  |  |  |  | C[C@]12C=CC(=O)NC1CCC1C2CC[C@]2(C)C(C(=O)Nc3cccc(Br)c3)CCC12 (stereo not given in full)
27 | 25.2 nM | > 1000 nM |  |  |  |  |  | C[C@]12C=CC(=O)NC1CCC1C2CC[C@]2(C)C(C(=O)N(c3ccccc3)c3ccccc3)CCC12 (stereo not given in full)
28 | 0.2 nM | 22.5 nM |  |  |  |  |  | C[C@]12C=CC(=O)NC1CCC1C2CC[C@]2(C)C(C(=O)Nc3ccc(F)cc3)CCC12 (stereo not given in full)
29 | 0.1 nM | 17.2 nM |  |  |  |  |  | Cc1ccc(NC(=O)C2CCC3C4CCC5NC(=O)C=C[C@]5(C)C4CC[C@]23C)cc1 (stereo not given in full)
30 | < 0.1 nM | 14 nM |  | 24 nM | 1.4 nM | 5000000 M⁻¹ s⁻¹ | 51000 M⁻¹ s⁻¹ | C[C@]12C=CC(=O)NC1CCC1C2CC[C@]2(C)C(C(=O)Nc3cccc(-c4ccccc4)c3)CCC12 (stereo not given in full)
31 | < 1 nM | 12 nM |  |  |  |  |  | C[C@]12C=CC(=O)NC1CCC1C2CC[C@]2(C)C(C(=O)Nc3cccc(C(=O)c4ccccc4)c3)CCC12 (stereo not given in full)
32 | 0.2 nM | 23 nM |  |  |  |  |  | C[C@]12C=CC(=O)NC1CCC1C2CC[C@]2(C)C(C(=O)Nc3cccc(F)c3)CCC12 (stereo not given in full)
33 | 0.2 nM | 20 nM |  | 230 nM | 1.7 nM | 1700000 M⁻¹ s⁻¹ | 3900 M⁻¹ s⁻¹ | C[C@]12C=CC(=O)NC1CCC1C2CC[C@]2(C)C(C(=O)Nc3ccccc3)CCC12 (stereo not given in full)
34 | < 1 nM | 74 nM |  |  |  |  |  | C[C@]12C=CC(=O)NC1CCC1C2CC[C@]2(C)C(C(=O)Nc3ccc(O)cc3)CCC12 (stereo not given in full)
35 | < 1 nM | 28.7 nM |  |  |  |  |  | C[C@]12C=CC(=O)NC1CCC1C2CC[C@]2(C)C(C(=O)Nc3ccccc3C(=O)c3ccccc3)CCC12 (stereo not given in full)
36 | 1.4 nM | 154 nM |  |  |  |  |  | C[C@]12C=CC(=O)NC1CCC1C2CC[C@]2(C)C(C(=O)N3CCCc4ccccc43)CCC12 (stereo not given in full)
37 | < 1 nM | 26 nM |  |  |  |  |  | COc1ccc(NC(=O)C2CCC3C4CCC5NC(=O)C=C[C@]5(C)C4CC[C@]23C)cc1 (stereo not given in full)
38 | < 1 nM | 120 nM |  |  |  |  |  | C[C@]12C=CC(=O)NC1CCC1C2CC[C@]2(C)C(C(=O)Nc3ccc(N)cc3)CCC12 (stereo not given in full)
